Test results published in article PMC8961603 (RSC Advances, 2022).
≈ marks a conversion by molar mass, not a printed value. Entries after “also recorded” stand apart in the source; their conditions may differ.

Legend:
Vero cells = assay: In vitro cytotoxicity assay; assay type: cell-based; details: MTT
[1] = tested on: third stage instar larvae of Aedes aegypti; assay: Larvicidal bioassay; assay type: in vivo; details: for larvicidal activity (in words): 24, 48 and 72 h exposure, 50-250 μg ml^−1
[2] = In vitro cytotoxicity assay; assay type: cell-based; details: African green monkey, Vero cells, Vero IC50 cytotoxicity, MTT
[3] = tested on: human blood cells (red blood cell suspension); assay: Haemolytic assay; assay type: cell-based
In short: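 Fresh anticoagulated human blood spun 10 min at 2000 rpm; pellet resuspended in 0.9% NaCl to a 2% v/v red cell suspension. Cells incubated with test compound at 25, 50 or 100 μg ml−1 for 1 h at 37 °C, 5% CO2. Haemoglobin release read at 540 nm. Controls were 1% v/v NaOH for complete lysis and 0.9% NaCl for none. Percent haemolysis was calculated.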

[4] = tested on: Aedes aegypti larvae (midgut); assay: Histopathological analysis of larvae; assay type: in vivo; details: 72 h exposure
[5] = larvicidal LC50 used in QSAR training set, exposure time not given
[6] = 24 h exposure, log probit analysis
[7] = 48 h exposure, log probit analysis
[8] = 72 h exposure, log probit analysis
[9] = Aedes aegypti, 24 h, 24 h exposure, log probit analysis
[10] = Aedes aegypti, 48 h, 48 h exposure, log probit analysis
[11] = Aedes aegypti, 72 h, 72 h exposure, log probit analysis

Which “Vero IC50 cytotoxicity” value (Vero cells) does the source give for “1-[(E)-2-Phenylethenyl]-2-{[(3,4,5-trimethoxy phenyl) methylidene] amino}-2,5-dihydro-1H-1,2,4-triazole-3-thiol [CA 5]” here?
The value was 223 ± 0.05 µg/mL.

Which LC50 [1, 5] does the source give for “2-(3-Methylphenyl)-5-[(E)-2-phenylethenyl]-5,6-dihydro[1,2,4]triazolo[5,1-b][1,3,4]thia diazole [CATD 4]” here?
Its LC50 is 0.15 µM.

What about the “Vero IC50 cytotoxicity” value (Vero cells) of the same compound?
The value was 252 ± 0.20 µg/mL.

With “2-{[(4-Chlorophenyl) methylidene] amino}-1-[(E)-2-phenylethenyl]-2,5-dihydro-1H-1,2,4-triazole-3-thiol [CA 1]” as the compound, how does the LC50 [1, 5] read?
Its LC50 is 0.13 µM.

What about the “Vero IC50 cytotoxicity” value (Vero cells) of the same compound?
The value was 309 ± 0.21 µg/mL.

With Nc1ccc(/C=C/C(=O)NNc2ccc([N+](=O)[O-])cc2[N+](=O)[O-])cc1 [ACA 1, (2E)-3-(4-Aminophenyl)-N′-(2,4-dinitrophenyl)prop-2-enehydrazide] as the compound, how does the IC50 [2] read?
The IC50 was 285 ± 0.05 µg/mL (≈ 830 µM).

With NC(=S)NNC(=O)/C=C/c1ccc(N)cc1 [ACA 3, 2-[(2E)-3-(4-Aminophenyl)prop-2-enoyl]hydrazine-1-carbothioamide] as the compound, how does the IC50 [2] read?
The IC50 was 254 ± 0.03 µg/mL (≈ 1070 µM).

For COc1cc(C=NN2C(S)=NCN2/C=C/c2ccccc2)ccc1O [CA 7, 2-Methoxy-4-[({2-[(E)-2-phenylethenyl]-5-sulfanyl-2,3-dihydro-1H-1,2,4-triazol-1-yl}imino)methyl] phenol], which IC50 [2] is on record?
The IC50 was 295 ± 0.04 µg/mL (≈ 832 µM).

With O=[N+]([O-])c1ccc(C=NN2C(S)=NCN2/C=C/c2ccccc2)cc1 [CA 9, 2-{[(4-Nitrophenyl)methylidene]amino}-1-[(E)-2-phenylethenyl]-2,5-dihydro-1H-1,2,4-triazole-3-thiol] as the compound, how does the IC50 [2] read?
The IC50 was 235 ± 0.05 µg/mL (≈ 665 µM).

What does the source list for SC1=NCN(/C=C/c2ccccc2)N1N=Cc1ccc(Br)cc1 [CA 10, 2-{[(4-Bromophenyl)methylidene]amino}-1-[(E)-2-phenylethenyl]-2,5-dihydro-1H-1,2,4-triazole-3-thiol]?
LC90 [1, 6]: 210.414 ppm; LC90 [1, 7]: 172.096 ppm; LC90 [1, 8]: 122.913 ppm; LC50 [1, 9]: 156 µg/mL; LC50 [1, 10]: 121 µg/mL; LC50 [1, 11]: 50.3 µg/mL; IC50 [2]: 241 ± 0.01 µg/mL (≈ 622 µM)

With CN(C)c1ccc(/C=C/C=NN2C(S)=NCN2/C=C/c2ccccc2)cc1 [CA 11, 2-({(2E)-3-[4-(Dimethylamino)phenyl]prop-2-en-1-ylidene}amino)-1-[(E)-2-phenylethenyl]-2,5-dihydro-1H-1,2,4-triazole-3-thiol] as the compound, how does the IC50 [2] read?
Its IC50 is 229 ± 0.02 µg/mL (≈ 607 µM).

Which “Hemolytic (%)” value ([3]; Conc. 25 PPM) does the source give for Cc1cccc(C2=NN3C(=NCN3/C=C/c3ccccc3)S2)c1 [CATD 2, 2-(3-Methylphenyl)-5-[(E)-2-phenylethenyl]-5,6-dihydro[1,2,4]triazolo[5,1-b][1,3,4]thiadiazole] here?
The value was 4.605%.

And the “Hemolytic (%)” value ([3]; Conc. 50 PPM)?
The value was 5.367%.

What about the “Hemolytic (%)” value ([3]; Conc. 100 PPM) of the same compound?
Its value is 5.759%.

And the “histopathological findings in larvae” value [4]?
Its value is “severe lesions that primarily affected the midgut epithelium”.

And the “larvicidal activity (in words)” value [1]?
Its value is “effectively showed larvicidal activity”.

And the LC90 [1, 6]?
Its LC90 is 311.453 ppm.

And the LC90 [1, 7]?
Its LC90 is 241.010 ppm.

What about the LC90 [1, 8] of the same compound?
The LC90 was 179.532 ppm.

And the LC50 [1, 9]?
The LC50 was 187 µg/mL.

What about the LC50 [1, 10] of the same compound?
The LC50 was 132 µg/mL.

And the LC50 [1, 11]?
Its LC50 is 86.6 µg/mL.

And the IC50 [2]?
The IC50 was 218 ± 0.02 µg/mL (≈ 680 µM).

For Oc1ccc(C2=NN3C(=NCN3/C=C/c3ccccc3)S2)cc1O [CATD 3, 4-{5-[(E)-2-Phenylethenyl]-5,6-dihydro[1,2,4]triazolo[5,1-b][1,3,4]thiadiazol-2-yl}benzene-1,2-diol], which IC50 [2] is on record?
The IC50 was 270 ± 0.2 µg/mL (≈ 798 µM).

For CC(=O)OCC(CCn1cnc2cnc(N)nc21)COC(C)=O [FMCV, Famciclovir, reference compound], which “Hemolytic (%)” value ([3]; Conc. 25 PPM) is on record?
The value was 4.802%.

What about the “Hemolytic (%)” value ([3]; Conc. 50 PPM) of the same compound?
The value was 6.448%.

What about the “Hemolytic (%)” value ([3]; Conc. 100 PPM) of the same compound?
Its value is 8.901%.

What about the LC90 [1, 7] of the same compound?
The LC90 was 241.010 ppm.

What about the LC90 [1, 8] of the same compound?
Its LC90 is 179.532 ppm.

What about the LC50 [1, 9] of the same compound?
The LC50 was 248 µg/mL.

What about the LC50 [1, 10] of the same compound?
The LC50 was 203 µg/mL.

And the LC50 [1, 11]?
Its LC50 is 139 µg/mL.

What about the IC50 [2] of the same compound?
Its IC50 is 270 ± 0.2 µg/mL (≈ 840 µM).

What does the source list for CC(C)=CCc1c(O)cc(O)c2c1O[C@H](c1ccccc1)CC2=O [Glabranin, reference compound]?
Hemolytic (%) ([3]; Conc. 25 PPM): 2.326%; Hemolytic (%) ([3]; Conc. 50 PPM): 4.713%; Hemolytic (%) ([3]; Conc. 100 PPM): 5.217%; LC90 [1, 6]: 311.453 ppm; LC90 [1, 7]: 241.010 ppm; LC90 [1, 8]: 179.532 ppm; LC50 [1, 9]: 258 µg/mL; LC50 [1, 10]: 199 µg/mL; LC50 [1, 11]: 140 µg/mL; IC50 [2]: 252 ± 0.2 µg/mL (≈ 777 µM)

With “(2E)-3-(4-Aminophenyl)-N′-(2,4-dinitrophenyl)prop-2-enehydrazide [ACA 4]” as the compound, how does the “Hemolytic (%)” value ([3]; Conc. 25 PPM) read?
The value was 1.736%.

And the “Hemolytic (%)” value ([3]; Conc. 50 PPM)?
Its value is 2.122%.

What about the “Hemolytic (%)” value ([3]; Conc. 100 PPM) of the same compound?
Its value is 3.460%.

What about the “histopathological findings in larvae” value [4] of the same compound?
Its value is “severe lesions that primarily affected the midgut epithelium”.

And the “larvicidal activity (in words)” value [1]?
The value was “slow mortality; also recorded: effectively showed larvicidal activity”.

What about the LC50 [1, 6] of the same compound?
Its LC50 is 101.176 ppm.

And the LC90 [1, 6]?
The LC90 was 358.428 ppm.

What about the LC50 [1, 7] of the same compound?
Its LC50 is 88.823 ppm.

And the LC90 [1, 7]?
The LC90 was 323.217 ppm.

What about the LC50 [1, 8] of the same compound?
The LC50 was 47.347 ppm.

And the LC90 [1, 8]?
The LC90 was 240.784 ppm.

What about the LC50 [1, 5] of the same compound?
Its LC50 is 0.10 µM.

And the “Vero IC50 cytotoxicity” value (Vero cells)?
Its value is 328 ± 0.02 µg/mL.
